Converted amounts (≈) assume the structure as drawn. “And” between values parts separate entries of the source, which are not always exact repeats. Equal entries are not always repeated.
Key:
[1] = system: RIP1 pathway activation (CCL4 release in human whole blood); test: Ex vivo TBZ stimulation assay of whole blood for CCL4 secretion; format: cell-based
Outline: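 Whole blood from healthy volunteers in the single- and multiple-ascending-dose stages, collected across the dosing periods, stimulated ex vivo to activate the RIP1-mediated necroptosis pathway; secreted CCL4 measured. Inhibition derived by normalising CCL4 levels to each subject's baseline, then adjusting to the maximum inhibition and SD per cohort. Placebo subjects were sampled in parallel.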

[2] = Food effect on plasma PK; format: in vivo, human
Outline: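 The same healthy subjects from the 75-mg fasted single-dose cohort, after a washout of at least five half-lives, fasted 8 h, ate a high-fat breakfast within 20 min and received a single oral 75 mg dose or placebo 30 min after breakfast began. Plasma was sampled predose, through 72 h and on day 7. Concentrations were measured by LC-MS/MS (LLOQ 0.0500 ng/mL). Relative bioavailability versus fasted dosing was based on AUC and Cmax.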

[3] = system: RIP1 pathway activation (CCL4 release in human whole blood); test: PK-PD modeling; format: cell-based
Outline: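 CCL4 inhibition from the ex vivo stimulated whole-blood assay was related to GDC-8264 plasma concentrations measured in the same volunteers by PK-PD modelling. The model estimated the IC50 and the maximal target inhibition.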

[4] = MAD both doses, comparable between day 1 and day 14
[5] = Plasma pharmacokinetics after single and multiple oral doses; format: in vivo, human; details: for AUC / concentration at 24 h / Cmax / Tmax / Vd/F / half-life: human, plasma, oral; for AUC: AUC0-τ; for Cmax: C max; for Vd/F: V z/F
Outline: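 Healthy adults received once-daily oral doses of 50 or 100 mg (8 active: 2 placebo) for up to 14 days, in the morning after an overnight fast of at least 8 h. Plasma was sampled after the first dose through 16 h, predose on days 2, 4 and 7, and through 72 h after the day-14 dose. Concentrations were measured by LC-MS/MS (LLOQ 0.0500 ng/mL). Parameters came from noncompartmental analysis: accumulation ratios day 14 versus day 1, CL/F as dose/AUC0-inf. Values given as geometric mean (geometric CV%).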

[6] = MAD 50 mg q.d., n=5, geometric mean (geometric CV%)
[7] = MAD 100 mg q.d., n=7, geometric mean (geometric CV%)
[8] = 50 mg, MAD 50 mg q.d., Day 1, n=5, geometric mean (geometric CV%)
[9] = 50 mg, MAD 50 mg q.d., Day 14, n=5, geometric mean (geometric CV%)
[10] = 100 mg, MAD 100 mg q.d., Day 1, n=7, geometric mean (geometric CV%)
[11] = 100 mg, MAD 100 mg q.d., Day 14, n=7, geometric mean (geometric CV%)

For `O=C(c1nc2n(n1)[C@H](c1ccccc1)C[C@@H]2F)C1CC1` [GDC‐8264], the “timepoint through which >90% inhibition of CCL4 was sustained” value ([1]; SAD 5- and 25-mg cohorts) was no less than 48 h, the “timepoint through which >90% inhibition of CCL4 was sustained” value ([1]; SAD 75-, 150-, and 225-mg cohorts) was no less than 72 h and the “levels of CCL4” value ([1]; SAD 150-mg cohort, 144-h timepoint) was “comparable to the placebo cohort”. The “group mean inhibition of CCL4 production” value ([1]; SAD 225-mg cohort, 144 h, mean ± SD, placebo 17% ± 3%) was 49% ± 9%, the “inhibition of CCL4” value ([1]; all SAD cohorts (5-225 mg), 1.5 h postdose) was “greater than 90%” and the “effect of a high-fat meal on the PKs” value ([2]; 75 mg single dose) was “no significant effect”. The “delay of median T max after a high-fat meal” value ([2]; 75 mg, compared to the fasted state) was 1 h, the IC50 ([3]; Homo sapiens, read-out: half-maximal inhibitory concentration (IC50) for the inhibition of CCL4 release) was 0.58 ng/mL (≈ 2.14 nM) and the “maximal inhibition of the target” value ([3]; estimated by PK-PD (Emax) modeling) was 99.4%. The “Geometric mean CLr0-τ” value [4] was ~ 0.008 L/h, the CL/F ([5]; MAD 50 mg q.d., Day 14, n=5, geometric mean (geometric CV%)) was 4.96 (14.1) L/h and the “ARAUC (accumulation ratio based on AUC0-τ of day 14 versus day 1)” value [5, 6] was 1.39 (4.8). For the same molecule, the “ARCmax (accumulation ratio based on C max of day 14 versus day 1)” value [5, 6] was 1.37 (18.3), the CL/F ([5]; MAD 100 mg q.d., Day 14, n=7, geometric mean (geometric CV%)) was 4.72 (15.2) L/h and the “ARAUC (accumulation ratio based on AUC0-τ of day 14 versus day 1)” value [5, 7] was 1.31 (17.7). The “ARCmax (accumulation ratio based on C max of day 14 versus day 1)” value [5, 7] was 1.41 (27.3), the “day on which steady-state trough concentrations were observed” value ([5]; MAD, daily doses) was 4 days and the CL/F ([5]; SAD 5 mg single oral dose, fasted, n=6, geometric mean (geometric CV%)) was 4.71 (10.0) L/h. The CL/F ([5]; SAD 25 mg single oral dose, fasted, n=6, geometric mean (geometric CV%)) was 5.08 (30.3) L/h, the CL/F ([5]; SAD 75 mg single oral dose, fasted, n=5, geometric mean (geometric CV%)) was 5.70 (19.0) L/h and the CL/F ([5]; SAD 75 mg single oral dose, high fat meal, n=5, geometric mean (geometric CV%)) was 5.79 (23.2) L/h. For the same molecule, the CL/F ([5]; SAD 150 mg single oral dose, fasted, n=5, geometric mean (geometric CV%)) was 5.40 (18.4) L/h, the CL/F ([5]; SAD 225 mg single oral dose, fasted, n=6, geometric mean (geometric CV%)) was 4.81 (6.7) L/h and the AUC [5, 8] was 7270 ng·h/mL. For the same molecule, the AUC [5, 9] was 10100 ng·h/mL, the concentration at 24 h ([5]; 50 mg, C24, MAD 50 mg q.d., Day 1, n=5, geometric mean (geometric CV%)) was 151 ng/mL and the Cmax [5, 8] was 610 ng/mL. For the same molecule, the Cmax [5, 9] was 836 ng/mL, the Tmax ([5]; 50 mg, T max, MAD 50 mg q.d., Day 1, n=5, median (range)) was 3 h and the Tmax ([5]; 50 mg, T max, MAD 50 mg q.d., Day 14, n=5, median (range)) was 2.5 h. The Vd/F [5, 9] was 80.3 L, the half-life ([5]; 50 mg, t 1/2, MAD 50 mg q.d., Day 14, n=5, geometric mean (geometric CV%)) was 11.2 h and the AUC [5, 10] was 16200 ng·h/mL. For the same molecule, the AUC [5, 11] was 21200 ng·h/mL, the concentration at 24 h ([5]; 100 mg, C24, MAD 100 mg q.d., Day 1, n=7, geometric mean (geometric CV%)) was 342 ng/mL and the Cmax [5, 10] was 1180 ng/mL. For the same molecule, the Cmax [5, 11] was 1660 ng/mL, the Tmax ([5]; 100 mg, T max, MAD 100 mg q.d., Day 1, n=7, median (range)) was 3 h and the Tmax ([5]; 100 mg, T max, MAD 100 mg q.d., Day 14, n=7, median (range)) was 2.5 h. The Vd/F [5, 11] was 77.4 L, the half-life ([5]; 100 mg, t 1/2, MAD 100 mg q.d., Day 14, n=7, geometric mean (geometric CV%)) was 11.4 h and the half-life ([5]; mean half-life, tablet formulation) was 11 to 13 h. The half-life ([5]; mean terminal half-life, range of means across single doses) was 10 to 13 h, the Tmax ([5]; median T max, SAD 5- and 25-mg doses (suspension formulation)) was 1.3 to 1.9 h and the Tmax ([5]; median T max, SAD 75-225-mg doses (tablet formulation)) was 3 to 4 h. For the same molecule, the Tmax ([5]; median T max, overall, as summarised in the discussion) was 2.5 to 4 h and the “accumulation ratio [AR]” value ([5]; multiple dosing q.d. up to 14 days, steady state) was ~ 1.4 and 1.3–1.4.

— paper PMC10582670 (Clinical and Translational Science, 2023)
